Laboratory results published in ChEMBL document CHEMBL1123129, “Hypolipidemic activity of indan-1,3-dione derivatives in rodents” (J Med Chem, 1985).
Where “and” joins values, the source holds several entries; their conditions need not be identical. Equal entries are not always repeated.

Tests used:
Mus musculus [1] = assay: Compound was evaluated for the hypolipidemic activity in CF1 male mice at a dose of 20 mg/kg orally for Serum cholesterol at 16th day; format: functional; conditions: route oral
How it was run: (§1)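 CF1 male mice received the agent orally in 1% CMC at 10–60 mg/kg per day. Tail-vein blood was taken on days 9 and 16. Serum cholesterol was measured by modified Liebermann–Burchard on duplicate 25-µL samples, and serum triglyceride on day 16 in duplicate 50-µL samples. Values are % of vehicle control, mean ± SD, N = 6; Student's t test.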

Mus musculus [2] = assay: Compound was evaluated for the hypolipidemic activity in CF1 male mice at a dose of 60 mg/kg orally for Serum cholesterol at 16th day; format: functional; conditions: route oral; how it was run: as §1
Mus musculus [3] = assay: In Vivo effect for the hypolipidemic activity on Acetyl-CoA carboxylase in CF1 mice after 16 days administered orally at a dose of 10 mg/kg; format: functional; conditions: route oral
How it was run: (§2)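 CF1 male mice are dosed orally at 10–60 mg/kg per day for 16 days, with 1% CMC as the control vehicle. Liver is homogenized at 10% in 0.25 M sucrose + 0.001 M EDTA, pH 7.2. Enzymes are assayed by literature methods, with Lowry protein. Activity is given as % of control (X ± SD, N = 6), with p from Student's t test.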

[4] = target: T1, Sterol O-acyltransferase 1 (Mus musculus) (UniProt Q61263); assay: In Vivo effect for the hypolipidemic activity on Acyl-COA cholesterol acyltransferase in CF1 mice after 16 days of oral administration at a dose of 10 mg/kg; format: functional, organism-based; parameters: dose 10 mg/kg; how it was run: as §2
T1 sequence (whole entry): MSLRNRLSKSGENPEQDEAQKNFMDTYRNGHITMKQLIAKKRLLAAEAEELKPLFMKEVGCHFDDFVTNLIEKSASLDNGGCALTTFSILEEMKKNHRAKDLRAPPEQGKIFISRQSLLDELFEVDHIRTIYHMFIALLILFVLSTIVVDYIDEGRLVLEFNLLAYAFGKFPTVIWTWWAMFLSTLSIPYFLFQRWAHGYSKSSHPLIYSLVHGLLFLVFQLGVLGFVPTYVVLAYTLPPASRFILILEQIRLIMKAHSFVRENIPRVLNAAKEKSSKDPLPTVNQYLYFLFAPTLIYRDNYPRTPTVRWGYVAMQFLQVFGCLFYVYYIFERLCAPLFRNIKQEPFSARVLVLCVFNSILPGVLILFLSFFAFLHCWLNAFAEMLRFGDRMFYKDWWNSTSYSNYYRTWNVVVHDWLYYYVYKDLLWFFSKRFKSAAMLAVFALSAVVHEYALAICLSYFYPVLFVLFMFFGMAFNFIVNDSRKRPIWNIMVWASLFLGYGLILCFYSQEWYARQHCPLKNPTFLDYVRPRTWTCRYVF

Mus musculus [5] = assay: In Vivo effect for the hypolipidemic activity on Hepatic lipoprotein lipase in CF1 mice after 16 days administered orally at a dose of 10 mg/kg; format: functional; conditions: route oral; how it was run: as §2
Rattus norvegicus [6] = assay: Compound was evaluated for the hypolipidemic activity at 20 mg/kg per day orally for 14 days on phospholipids content in rat feces.; format: functional; conditions: route oral
How it was run: (§3)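 Male Sprague–Dawley rats were dosed orally for 14 days. Liver, small intestine and a 24-h fecal collection were lipid-extracted. Extracts were assayed for cholesterol (modified Liebermann–Burchard), triglyceride (enzymatic kit), neutral lipids, phospholipids and protein. Values are % of 1% CMC vehicle control, mean ± SD, N = 6.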

Rattus norvegicus [7] = assay: Compound was evaluated for the hypolipidemic activity at 20 mg/kg per day orally for 14 days on phospholipids content in rat small intestine.; format: functional; conditions: route oral; how it was run: as §3
Rattus norvegicus [8] = assay: Compound was evaluated for the hypolipidemic activity at 20 mg/kg per day orally for 14 days on protein content in rat LDL; format: functional; conditions: route oral
How it was run: (§4)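 Male Sprague–Dawley rats (~300 g) were dosed orally each day. Blood was drawn from the abdominal vein. Lipoprotein fractions (chylomicron, VLDL, LDL, HDL) were separated by the Hatch–Lees and Havel methods. Each fraction was assayed for cholesterol, triglyceride (enzymatic kit), neutral lipids, phospholipids and Lowry protein. Values are % of 1% CMC vehicle control, N = 6.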

Rattus norvegicus [9] = assay: Compound was evaluated for the hypolipidemic activity at 20 mg/kg per day orally for 14 days on protein content in rat lipoprotein chylomicron; format: functional; conditions: route oral; how it was run: as §4
Rattus norvegicus [10] = assay: Compound was evaluated for the hypolipidemic activity at 20 mg/kg per day orally for 14 days on protein content in rat small intestine.; format: functional; conditions: route oral; how it was run: as §3
Rattus norvegicus [11] = assay: Compound was evaluated for the hypolipidemic activity at 20 mg/kg per day orally for 14 days on cholesterol content in rat LDL; format: functional; conditions: route oral; how it was run: as §4
Rattus norvegicus [12] = assay: Compound was evaluated for the hypolipidemic activity at 20 mg/kg per day orally for 14 days on cholesterol content in rat liver; format: functional; conditions: route oral; how it was run: as §3
Rattus norvegicus [13] = assay: Compound was evaluated for the hypolipidemic activity at 20 mg/kg per day orally for 14 days on cholesterol content in rat small intestine.; format: functional; conditions: route oral; how it was run: as §3
Rattus norvegicus [14] = assay: Compound was evaluated for the hypolipidemic activity at 20 mg/kg per day orally for 14 days on triglycerides content in rat lipoprotein chylomicron; p</=0.001; format: functional; conditions: route oral; how it was run: as §4
Mus musculus [15] = species: Mus musculus; assay: In Vitro evaluation for the CF1 liver enzyme activity on phosphatidate phosphohydrolase at concentration 100 uM
How it was run: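 Mouse liver enzymes assayed in vitro on 10% homogenates of CF1 male mouse liver, with test drug added at 50–200 μM. Each enzyme follows a published procedure. Protein is measured by Lowry. Activity is given as % of untreated control (X ± SD, N = 6).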

COc1ccc(C2C(=O)c3ccccc3C2=O)cc1 [ANISINDIONE]
Control (Mus musculus [1]): 62% | Control (Mus musculus [2]): 62% | Control (Mus musculus [3]): 89% | Control [4]: 92% | Control (Mus musculus [5]): 83% | Control (Rattus norvegicus [6]): 100% | Control (Rattus norvegicus [7]): 136% | Control (Rattus norvegicus [8]): 95% | Control (Rattus norvegicus [9]): 118% | Control (Rattus norvegicus [10]): 102% | Control (Rattus norvegicus [11]): 18% | Control (Rattus norvegicus [12]): 69% and 84% | Control (Rattus norvegicus [13]): 87% | Control (Rattus norvegicus [14]): 72% | Control (Mus musculus [15]): 29%
